Screens (PubChem)
Rows were chosen to be rich in hits. Some 5.4% of all compounds tested hit in one or more screens of this group.
Ecoli WT expand = E. coli BW25113 growth inhibition, expanded screen | OD600 absorbance | growth inhibition, % at 100 µM | hit rate 0.15% among 98,000 | AID 710;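 active = growth inhibition above about 50% at one test dose, limit read from the data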;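 note: growth measured after 20 h incubation at 37 °C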
PostGolgi yeast = growth inhibition of a yeast mutant, post-Golgi transport screen; hit rate 0.9% among 98,000; inhibition, % at 10 µM; post-Golgi transport phenotypic cell assay;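 note: yeast cells grown in 1536-well plates; yeast grown about 18 h at 30C before absorbance read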
PostGolgi ctrl = growth of the yeast control strain, post-Golgi counter-screen; efflux-deficient yeast background strain, growth absorbance A615, 16 h; inhibition, % at 10 µM; hit rate 5% among 98,000
HePTP inh = human HePTP phosphatase inhibition | recombinant HePTP phosphatase activity, OD absorbance | hit rate 0.64% among 110,000 | inhibition, % at 20 µM | AID 521; in the data active = inhibition above about 50%;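 note: plate controls were vehicle for no effect and reference inhibitor for full effect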
Target sequence (P35236 whole entry, looked up): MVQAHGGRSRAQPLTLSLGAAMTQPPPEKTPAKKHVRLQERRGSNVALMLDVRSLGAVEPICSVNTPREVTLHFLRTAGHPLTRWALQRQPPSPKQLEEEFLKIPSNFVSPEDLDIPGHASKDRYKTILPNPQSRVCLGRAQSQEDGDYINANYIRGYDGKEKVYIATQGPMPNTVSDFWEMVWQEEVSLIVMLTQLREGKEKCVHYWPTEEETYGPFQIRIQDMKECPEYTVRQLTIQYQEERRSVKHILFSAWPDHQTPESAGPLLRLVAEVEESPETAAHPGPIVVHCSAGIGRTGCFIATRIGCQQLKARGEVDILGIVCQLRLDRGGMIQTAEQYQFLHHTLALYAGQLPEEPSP
tolC growth inh = E. coli tolC mutant growth inhibition. E. coli BW25113 tolC mutant growth, OD615. growth inhibition, % at 10 µM (by protocol). hit rate 2.2% among 65,000;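 active = growth inhibition at or above a cutoff equal to the mean over every tested compound plus 3 SD, cut at about 60% in these data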;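 note: growth measured after 20 h incubation at 37 °C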
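Material: E. coli BW25113 ΔtolC::kan, tolC deletion mutant strain. Measure: percent growth inhibition. Schedule: 37 °C, 20 h exposure. Doses: single-point testing at 10 µM. Signal: A615 absorbance measurement. Buffer or medium: kanamycin-containing LB broth (50 µg/mL).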
PLAP act = activators of human placental alkaline phosphatase. P05187. purified PLAP enzyme, luminescent substrate read-out; hits give high values. activation fold at 20 µM. hit rate 1.2% among 96,000. AID 696; in the data active = activation fold above about 2
Active calls of the source: *; . = no result shown. Cut-off read from the data, not from the text of the source, unless noted: active = inhibition above about 30%; inactive = the rest.

SMILES	Ecoli WT expand	PostGolgi yeast	PostGolgi ctrl	HePTP inh	tolC growth inh	PLAP act
Cc1ccc(CNC(=O)C2CCCN(c3nc4ccccc4o3)C2)cc1 (stereo not given)	.	.	.	-5.7	-17.6	.
O=C(Cc1ccccc1)Nc1ccc(C(=O)OC2CCCCC2)cc1	.	.	.	-5.4	.	.
COc1ccccc1N1CCN(/N=C\c2ccccc2[N+](=O)[O-])CC1	.	.	.	3.2	.	.
CC1CC(C)CN(C(=O)c2ccc3c(c2)N(Cc2ccccc2)CCS3)C1 (stereo not given)	-22.0	87.5*	74.8*	.	.	1.3
O=C(c1ccccc1C(=O)N1CCN(c2ccccc2F)CC1)N1CCN(c2ccccc2F)CC1	3.0	9.0	12.7	2.7	15.8	1.5
Cc1ccc(OCC(=O)NCc2ccc(F)cc2)cc1	.	.	.	2.6	.	.
O=C(COCC(=O)Nc1cccc(C(F)(F)F)c1)Nc1cccc(C(F)(F)F)c1	1.0	3.4	42.7*	.	.	1.2
COc1ccc(N/C(N)=N/c2nc(CSc3ccc(Cl)cc3)cc(=O)[nH]2)cc1	-3.0	0.2	-0.1	.	.	2*
CCn1c(CNc2ccc(Cl)cc2)nnc1SCc1ccccc1	7.0	98.8*	92.5*	.	.	1
CCOC(=O)C1CCN(c2nc(C)nc3c2oc2ccccc23)CC1	-5.0	19.8	36.4*	-10.4	37.7	.
Cc1ccc(S(=O)(=O)Nc2cc(C(=O)Nc3cc(C)cc(C)c3)ccc2Cl)cc1	-3.0	-1.2	36.8*	.	.	1.4
O=[N+]([O-])c1ccc2c(c1)C(N1CCOCC1)/C(=C/COc1ccc(F)cc1)O2 (stereo not given)	-6.0	2.0	8.0	.	.	1.4
Cc1onc(-c2c(Cl)cccc2Cl)c1C(=O)n1c(C)nc2ccccc21	.	.	.	3.8	.	.
Cc1ccc(S(=O)(=O)N(CC(=O)N2CCC(C)CC2)Cc2ccccc2F)cc1	1.0	-5.2	37.5*	.	.	1.8
O=C(NC(=S)NCCc1ccccc1)c1ccccc1	-4.0	3.2	17.4	-1.4	.	0.8
COCCN(CC(=O)NC1CCCCC1)C(=O)CSc1nc2ccccc2o1	3.0	-3.6	8.3	-1.4	3.8	0.9
N#Cc1nc(-c2ccccc2Cl)oc1NCc1ccco1	15.0	-1.9	31.4*	10.9	40.8	0.9
CCn1c2ccccc2c2cc(N)ccc21	8.0	2.2	10.9	-14.7	-3.6	0.8
CC(O)(CS(=O)(=O)Cc1ccc(Cl)cc1)C(=O)Nc1cccc(C(F)(F)F)c1 (stereo not given)	-6.0	-1.6	5.4	.	.	1
O=C(OCC(=O)N1CCN(C(=O)c2ccco2)CC1)c1cc(-c2cccc(Br)c2)nc2ccccc12	-8.0	79.6*	72.5*	.	.	1.8
COc1ccccc1N1CCN(C(=O)CN(Cc2ccccc2)S(C)(=O)=O)CC1	3.0	34.9*	10.6	9.9	16.8	1.5
Cc1ccc(OCCN2CCN(c3ncnc4sc(C)c(C)c34)CC2)cc1	2.0	0.1	20.1	.	.	2.2*
N#CCCCN1C(=O)C(O)(CC(=O)c2ccc3c(c2)OCCO3)c2ccccc21 (stereo not given)	-5.0	-6.6	-2.4	2.8	7.2	1
Cc1nn(C(=O)c2cccnc2)c(C)c1Sc1ccc(Br)cc1	15.0	18.9	32.5*	-5.6	.	1.3
CCN(CC)c1ccc(C(=O)Nc2cccc(F)c2)cc1	-4.0	-2.8	10.0	4.7	61.8*	0.8
SMILES	Ecoli WT expand	PostGolgi yeast	PostGolgi ctrl	HePTP inh	tolC growth inh	PLAP act
CCc1nc(N2CCCCC2C)c2oc3ccccc3c2n1 (stereo not given)	9.0	17.7	24.5	5.7	100.0*	1.4
CCn1c(=N)n(CC(=O)C23CC4CC(CC(C4)C2)C3)c2ccccc21	17.0	1.9	34.7*	5.7	99.3*	1.2
Oc1oc(-c2ccccc2)nc1C=Nc1cccc2ccccc12	-17.0	12.4	39.9*	.	.	1.1
Oc1ccc(Nc2nc(N3CCCC3)c3ccccc3n2)cc1	-1.0	14.8	-2.2	7.4	32.8	1.3
COc1cccc(NC(=O)c2sc3ccccc3c2Cl)c1	.	.	.	-1.8	.	.
O=C(c1ccccc1)N1CC[C@H](O)[C@@H]2CCCC[C@H]21	.	.	.	-13.6	.	.
Cc1ccc(CSc2nc3c(c(=O)[nH]c(=O)n3C)n2CCC(C)C)cc1	-6.0	1.8	40.7*	4.3	23.3	1.3
O=C(C[n+]1cccc(NC(=O)c2ccccc2)c1)c1ccccc1	10.0	4.5	2.9	.	.	0.9
O=C(CN1CCN(c2ncc(C(F)(F)F)cc2Cl)CC1)NC(=O)NCc1ccccc1	-2.0	20.4	-3.7	11.3	-5.9	0.9
CC(=O)c1ccc(N2CCN(C(=O)c3ccc(Br)cc3)CC2)c(F)c1	-2.0	86.8*	53.6*	-5.0	12.2	1.3
O=S(=O)(Nc1ccc2c(c1)OCCO2)c1ccc2oc3ccccc3c2c1	-7.0	9.3	59.4*	-1.3	97.5*	1.3
COc1ccc2nc(NC(=O)c3ccc(OC)c(Br)c3)sc2c1	.	.	.	0.3	.	.
